From ChEMBL document CHEMBL1641392, “Triterpenes from Garcia parviflora. Cytotoxic evaluation of natural and semisynthetic friedelanes” (J Nat Prod, 2010) come the findings set out here.

SMILES strings stand for the structures.

A word on the IC50: it is the midpoint of a concentration-inhibition curve.

Holding throughout (format): functional, cell-based
For one assay, the system named is SK-LU-1. Put plainly: Cytotoxicity against human SK-LU-1 cells after 48 hrs by sulforhodamine B assay. An outline of the steps: (§1)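 Cells (NCI source) in RPMI-1640 with 10% FBS and antibiotics, 37 °C, 5% CO2. Seeded at 5 × 10^4 cells/mL (K562, MCF-7), 7.5 × 10^4 (U251, PC-3, SKLU-1), or 10 × 10^4 (HCT-15). After 24 h, DMSO-dissolved compounds added for 48 h. Fixed with cold TCA, stained with 0.4% SRB, Tris-extracted, read at 515 nm. IC50 from linear regression of dose-response curves.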
(In general: The SRB assay estimates cell density from bound dye.)

A further assay has as its system MCF7. Put plainly: Cytotoxicity against human MCF7 cells after 48 hrs by sulforhodamine B assay. In short, it runs like this: as §1
The test system of the next assay is K562. Briefly: Cytotoxicity against human K562 cells after 48 hrs by sulforhodamine B assay. An outline of the steps:
as §1

For another assay, the system named is PC-3. Briefly: Cytotoxicity against human PC3 cells after 48 hrs by sulforhodamine B assay. In short, it runs like this: as §1
For another assay, the system named is HCT-15. Briefly: Cytotoxicity against human HCT15 cells after 48 hrs by sulforhodamine B assay. The note with it: HCT-15, 48 h. An outline of the steps: as §1
A further assay relates to U-251. Briefly: Cytotoxicity against human U251 cells after 48 hrs by sulforhodamine B assay. To be noted: U-251, 48 h. In short, it runs like this: as §1

On to `CC(=O)O[C@H]1C[C@@H](O)[C@@H]2[C@](C)(CC[C@H]3[C@@]2(C)CC[C@@]2(C)[C@@H]4CC(C)(C)CC[C@]4(C)CC[C@]32C)[C@H]1C`, for which the Activity result in the assay with SK-LU-1, in the assay with MCF7, in the assay with K562 and in the assay on PC-3 was “Not toxic” in each case.
Take `CC1(C)CC[C@]2(C)CC[C@]3(C)[C@H]4CC[C@@]5(C)[C@@H](C=CC(=O)[C@@]5(C)O)[C@]4(C)CC[C@@]3(C)[C@@H]2C1`: the Activity result in the assay with SK-LU-1, with MCF7, with K562 and in the assay on PC-3 was “Not toxic” in each case. For the same compound, the IC50 in the assay on HCT-15 was 41.8 µM.
Turning to `CC(=O)O[C@H]1CC[C@]2(C)[C@H]3CC[C@]4(C)C(=CC[C@@]5(C(=O)O)CCC(C)(C)C[C@H]54)[C@]3(C)CC[C@H]2C1(C)C` [ACETYL ALEURITOLIC ACID], the Activity entry in the assay with SK-LU-1, in the assay with MCF7, with K562 and in the assay with PC-3 was “Not toxic” in each case. The IC50 in the assay with U-251 was 8.4 µM.
Consider `C[C@H]1[C@@H](O)C[C@@H](O)[C@@H]2[C@]1(C)CC[C@H]1[C@@]2(C)CC[C@@]2(C)[C@@H]3CC(C)(C)CC[C@]3(C)CC[C@]12C`, for which the Activity result in the assay on SK-LU-1, in the assay on MCF7, in the assay with K562 and with PC-3 was “Not toxic” each time. The compound further registered an IC50 with U-251 of 22.8 µM.
Turning to `C[C@H]1C(=O)C=C[C@@H]2[C@]1(C)CC[C@H]1[C@@]2(C)CC[C@@]2(C)[C@@H]3CC(C)(C)CC[C@]3(C)CC[C@]12C`, the Activity result in the assay with SK-LU-1, in the assay with MCF7, with K562 and in the assay with PC-3 was “Not toxic” throughout.
For `C[C@H]1OC(=O)C[C@@H](O)[C@@H]2[C@]1(C)CC[C@H]1[C@@]2(C)CC[C@@]2(C)[C@@H]3CC(C)(C)CC[C@]3(C)CC[C@]12C`, the Activity result with SK-LU-1, in the assay on MCF7, in the assay on K562 and with PC-3 was “Not toxic” in each case.
Consider `C[C@H]1C(=O)CC(=O)[C@@H]2[C@]1(C)CC[C@H]1[C@@]2(C)CC[C@@]2(C)[C@@H]3CC(C)(C)CC[C@]3(C)CC[C@]12C`, for which the Activity entry in the assay on SK-LU-1, with MCF7, in the assay with K562 and in the assay with PC-3 was “Not toxic” each time.
Turning to `C[C@H]1C(=O)C[C@@H](O)[C@@H]2[C@]1(C)CC[C@H]1[C@@]2(C)CC[C@@]2(C)[C@@H]3CC(C)(C)CC[C@]3(C)CC[C@]12C`, the Activity result in the assay with SK-LU-1, in the assay on MCF7, with K562 and in the assay with PC-3 was “Not toxic” in each case.
With `C[C@H]1OC(=O)CC[C@@H]2[C@]1(C)CC[C@H]1[C@@]2(C)CC[C@@]2(C)[C@@H]3CC(C)(C)CC[C@]3(C)CC[C@]12C` [FRIEDELIN-3,4-LACTONE], the Activity result with SK-LU-1, with MCF7, in the assay on K562 and in the assay on PC-3 was “Not toxic” each time. Moreover, 17.1 µM corresponded to half-maximal inhibition with U-251 (IC50).
As to `CC1(C)CC[C@]2(C)CC[C@]3(C)[C@H]4CC[C@@]5(C)[C@@H](CC[C@H](O)[C@@H]5C(=O)O)[C@]4(C)CC[C@@]3(C)[C@@H]2C1`, the Activity result in the assay with SK-LU-1, in the assay on MCF7, in the assay with K562 and with PC-3 was “Not toxic” throughout.
For the compound `C[C@H]1NC(=O)C[C@@H](O)[C@@H]2[C@]1(C)CC[C@H]1[C@@]2(C)CC[C@@]2(C)[C@@H]3CC(C)(C)CC[C@]3(C)CC[C@]12C`, the Activity entry in the assay with SK-LU-1, in the assay on MCF7, in the assay with K562 and in the assay on PC-3 was “Not toxic” throughout.
Turning to `CC(=O)O[C@H]1C[C@@H](OC(C)=O)[C@@H]2[C@](C)(CC[C@H]3[C@@]2(C)CC[C@@]2(C)[C@@H]4CC(C)(C)CC[C@]4(C)CC[C@]32C)[C@H]1C`, the Activity result in the assay on SK-LU-1, with MCF7, with K562 and in the assay on PC-3 was “Not toxic” in each case.
As to `C[C@H]1/C(=N/O)C[C@@H](O)[C@@H]2[C@]1(C)CC[C@H]1[C@@]2(C)CC[C@@]2(C)[C@@H]3CC(C)(C)CC[C@]3(C)CC[C@]12C`, the Activity entry in the assay with SK-LU-1, in the assay on MCF7, in the assay with K562 and in the assay on PC-3 was “Not toxic” in each case.
With `C=C[C@@H]1[C@@](C)([C@@H](C)C(=O)O)CC[C@H]2[C@@]1(C)CC[C@@]1(C)[C@@H]3CC(C)(C)CC[C@]3(C)CC[C@]21C`, the Activity result in the assay on SK-LU-1, in the assay on MCF7, in the assay with K562 and with PC-3 was “Not toxic” each time. In the assay with U-251, the IC50 was found to be 36.8 µM.
